Data: ChEMBL document CHEMBL1138555, “N-acylated and N,N'-diacylated imidazolidine-2-thione derivatives and N,N'-diacylated tetrahydropyrimidine-2(1H)-thione analogues: synthesis and antiproliferative activity” (Eur J Med Chem, 2009)

How the values were obtained:
Type in all cases: functional
COLO 205 = test: Growth inhibition of human COLO205 cells after 48 hrs by sulforhodamine B assay; conditions: COLO 205, 48 h
Summary of the method: (§1)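 NCI screen panel. Five 10-fold concentrations from 10^-4 to 10^-8 M. Exposure for the last 48 h of a 72 h incubation. Growth estimated by sulforhodamine B protein assay. GI50 is the concentration giving 50% growth inhibition. Where that level was not reached or was exceeded, the value is given as above or below the highest or lowest concentration tested.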

T47D = test: Growth inhibition of human T47D cells after 48 hrs by sulforhodamine B assay
Summary of the method: (§2)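 NCI in vitro panel screen. Compounds tested at five 10-fold dilutions, 10^-4 to 10^-8 M. Cells in 96-well plates were exposed for the last 48 h of a 72 h incubation. Viability/growth was read by sulforhodamine B protein assay. GI50 is the concentration giving 50% growth inhibition. Values beyond the tested range are reported as greater or less than the maximum or minimum concentration.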

SNB-75 = test: Growth inhibition of human SNB75 cells after 48 hrs by sulforhodamine B assay; conditions: SNB-75, 48 h; summary of the method: as §2
[1] = Growth inhibition of human Hs 578T cells after 48 hrs by sulforhodamine B assay; summary of the method: as §1
MDA-N = test: Growth inhibition of human MDA-N cells after 48 hrs by sulforhodamine B assay
Summary of the method: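 NCI screen panel. Five 10-fold concentrations from 10^-4 to 10^-8 M. Exposure for the last 48 h of a 72 h incubation. Growth estimated by sulforhodamine B protein assay. Where that level was not reached or was exceeded, the value is given as above or below the highest or lowest concentration tested.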

A549 = test: Growth inhibition of human A549 cells after 48 hrs by sulforhodamine B assay; conditions: A549, 48 h; summary of the method: as §1
A498 = test: Growth inhibition of human A498 cells after 48 hrs by sulforhodamine B assay; conditions: A498, 48 h; summary of the method: as §1
K562 = test: Growth inhibition of human K562 cells after 48 hrs by sulforhodamine B assay; conditions: K562, 48 h; summary of the method: as §1
SNB-19 = test: Growth inhibition of human SNB19 cells after 48 hrs by sulforhodamine B assay; conditions: SNB-19, 48 h; summary of the method: as §2
SR = test: Growth inhibition of human SR cells after 48 hrs by sulforhodamine B assay; summary of the method: as §2
NCI-H226 = test: Growth inhibition of human NCI-H226 cells after 48 hrs by sulforhodamine B assay; conditions: NCI-H226, 48 h; summary of the method: as §1
OVCAR-8 = test: Growth inhibition of human OVCAR8 cells after 48 hrs by sulforhodamine B assay; conditions: OVCAR-8, 48 h; summary of the method: as §1
SK-MEL-5 = test: Growth inhibition of human SK-MEL-5 cells after 48 hrs by sulforhodamine B assay; conditions: SK-MEL-5, 48 h; summary of the method: as §1
[2] = Growth inhibition of human […] cells after 48 hrs by sulforhodamine B assay; summary of the method: as §1
MOLT-4 = test: Growth inhibition of human MOLT4 cells after 48 hrs by sulforhodamine B assay; conditions: MOLT-4, 48 h; summary of the method: as §1
CCRF-CEM = test: Growth inhibition of human CCRF-CEM cells after 48 hrs by sulforhodamine B assay; summary of the method: as §1
ACHN = test: Growth inhibition of human ACHN cells after 48 hrs by sulforhodamine B assay; summary of the method: as §1
EKVX = test: Growth inhibition of human EKVX cells after 48 hrs by sulforhodamine B assay; summary of the method: as §1
NCI/ADR-RES = test: Growth inhibition of human NCI/ADR-RES cells after 48 hrs by sulforhodamine B assay; summary of the method: as §1
UACC-257 = test: Growth inhibition of human UACC257 cells after 48 hrs by sulforhodamine B assay; conditions: UACC-257, 48 h; summary of the method: as §2
HOP-62 = test: Growth inhibition of human HOP62 cells after 48 hrs by sulforhodamine B assay; conditions: HOP-62, 48 h; summary of the method: as §1

Structure (SMILES)	GI50 (COLO 205) [µM]	GI50 (T47D) [µM]	GI50 (SNB-75) [µM]	GI50 [1] [µM]	GI50 (MDA-N) [µM]	GI50 (A549) [µM]	GI50 (A498) [µM]	GI50 (K562) [µM]	GI50 (SNB-19) [µM]	GI50 (SR) [µM]	GI50 (NCI-H226) [µM]	GI50 (OVCAR-8) [µM]	GI50 [2] [µM]	GI50 (MOLT-4) [µM]	GI50 (CCRF-CEM) [µM]	GI50 (ACHN) [µM]	GI50 (EKVX) [µM]	GI50 (NCI/ADR-RES) [µM]	GI50 (UACC-257) [µM]	GI50 (HOP-62) [µM]	also measured
O=CN1CCN(C(=O)c2ccco2)C1=S	8.7	4	8.6	11	9.1	12.5	16.5	2.6	24.6	2.1	28.5	16.8	1.8	4.6	3.6	6.5	13.7	24.5	11.7	12	GI50 (SK-MEL-5): 12.7 µM
O=C(c1ccco1)N1CCN(C(=O)c2ccco2)C1=S	9.4	4.9	10.4	6.8	5	9.8	16.6	1	25.4	1.8	28.7	8.8	2	0.3	1.2	4.7	13.4	15.6	4.6	8.7	GI50 (SK-MEL-5): 10.1 µM
O=C(c1cc(Cl)cc(Cl)c1)N1CCN(C(=O)c2cc(Cl)cc(Cl)c2)C1=S	18.3	6.5	14.1	21.4	13	18.4	15.5	4.8	19	3.3	23.7	15.3	1.5	3.4	3.3	17.4	17.6	31.7	15.5	14.3	GI50 (SK-MEL-5): 16.1 µM
O=C(c1ccc(Cl)cc1Cl)N1CCN(C(=O)c2ccc(Cl)cc2Cl)C1=S	21	19.5	22.3	41	20	20.1	16.1	31.4	24.9		40.9	22.1	12.9	20.5	19.5	21.3	20.5	24.8	28.2	23.1	
O=C(c1ccc(Cl)c(Cl)c1)N1CCN(C(=O)c2ccc(Cl)c(Cl)c2)C1=S	17.7	17.5	18.9	29.1	18.3	27.8	20.2	16.5	21.4		19	19	1.8	15.7	4.5	19.2	20.8	34.4	17.3	17.6	
COc1cc(C(=O)N2CCN(C=O)C2=S)cc(OC)c1OC	20.2	20.7	10.9	27.6	17.9	33.2	20.5	30.8	28.5		35.9	24	7.3	29.4	18.3	20.1	31.8	36.1	19.9	20	
O=C(c1cccs1)N1CCN(C(=O)c2cccs2)C1=S	7.7	4.6	1.4	16.6	2.6	4	15.1	3.5	14.4	3.4	15.9	5.3	1.2	3.2	2.1	15	15.9	19.1	7.5	6.7	GI50 (SK-MEL-5): 4.6 µM
COc1cc(C(=O)N2CCN(C(=O)c3cc(OC)c(OC)c(OC)c3)C2=S)cc(OC)c1OC	19.4	13.1	7.1	24.7	15	19.9	17.7	24.9	18.5		19.5	21.9	3.7	23.5	12.2	17.8		26.8	21.7	15.2	
